Among the data in ChEMBL document CHEMBL1926549, “First chemical feature-based pharmacophore modeling of potent retinoidal retinoic acid metabolism blocking agents (RAMBAs): identification of novel RAMBA scaffolds” (Eur J Med Chem, 2012) are IC50 and inhibition values, retold here.

Test system in the first experiment: not listed separately
The experiment can be described thus: Inhibition of CYP26 in hamster liver microsomes assessed as [11,12-[3H]ATRA metabolism treated 3 mins before [11,12,3H]ATRA addition measured after 30 mins by HPLC analysis. Also noted: species or system Cricetinae, Microsome.
Settings: not given
For `COC(=O)/C=C(C)/C=C/C=C(C)/C=C/C1=C(C)C(n2ccnc2)CCC1(C)C` (racemic), the IC50 was 0.009 nM.

For `COC(=O)/C=C(C)/C=C/C=C(C)/C=C/C1=C(C)C(n2cncn2)CCC1(C)C` (racemic), the IC50 was 2 nM.

On to `CC1=C(/C=C/C(C)=C/C=C/C(C)=C/C(=O)O)C(C)(C)CCC1n1ccnc1` (racemic), for which the IC50 turned out to be 2.33 nM.

`CC1=C(/C=C/C(C)=C/C=C/C(C)=C/C(=O)O)C(C)(C)CCC1n1cncn1` (racemic): the IC50 was 5.84 nM.

As to `CC1=C(/C=C/C(C)=C/C=C/C(C)=C/C(=O)n2ccnc2)C(C)(C)CCC1n1cncn1` (racemic), the IC50 turned out to be 0.05 nM.

The test system of another experiment is Cricetinae. Description: Inhibition of CYP26 in hamster liver microsomes assessed as [11,12-[3H]ATRA metabolism at 100 nM treated 3 mins before [11,12,3H]ATRA addition measured after 30 mins by HPLC analysis. The settings on record: Microsome. In a few lines:
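Hamster liver microsomes (500 μg/mL stock) were used in 0.1 M phosphate buffer, pH 7.4, with NADPH (20 mM stock), MgCl2 and BSA. Inhibitor at 100 nM in DMSO was preincubated for 3 min at 37 °C. [11,12-3H]-ATRA was then added at 20 μM and incubated 30 min under oxygen at 37 °C. The reaction was stopped with formic acid, extracted with ethyl acetate/methanol/BHA, and radiolabelled polar metabolites were quantified by HPLC.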
For the molecule `Cc1nc(N)nc(O)c1CCCNc1ccc(CCCCC2(CCl)OCCO2)cc1`, the inhibition came out at 29.4%.

For the molecule `Cc1nc(N)nc(O)c1CCCNc1ccc(CCCCC(=O)CCl)cc1`, the inhibition is 42.8%.

Regarding `CNC(=S)N/N=C(\C)CCCCCCCCCCCC/C(C)=N/NC(=S)NC`, the inhibition was 21.2%.

Take `CC(SCCCCCCCCCCSC(C)C(=O)O)C(=O)O` (stereo not given): the inhibition is 20.5%.

Regarding `C/C(=N\CCCCCC/N=C(\C)c1cc(O)ccc1O)c1cc(O)ccc1O`, the inhibition amounted to 22.2%.

Consider `CCOc1cc(/C=N/N2CCN(/N=C/c3ccc(O)c(OCC)c3)CC2)ccc1O`, for which the inhibition was determined as 34.3%.

For the molecule `COC(=O)CCCCCc1ccc(Cc2ccc(CCCCCC(=O)OC)cc2)cc1`, the inhibition turned out to be 31.4%.

For `O=C(Oc1ccc(CC/C=C/CCc2ccc(OC(=O)c3ccccc3)cc2)cc1)c1ccccc1`, the inhibition was determined as 30.4%.

Consider `CCCCCCC(CCCCCCCCCCC(=O)OC(C)(C)C)OC(C)=O` (stereo not given), for which the inhibition is 36.2%.

As to `COC(=O)c1cc(OCC#CC#CCOc2ccc(O)c(C(=O)OC)c2)ccc1O`, the inhibition turned out to be 17.9%.

On to `Nc1nc(Cl)cc(NCCCCCCCCCCNc2cc(Cl)nc(N)n2)n1`, for which the inhibition is 32.7%.

As to `O=C(Nc1ccc(OCCCCCOc2ccccc2)cc1)C(F)(F)F`, the inhibition amounted to 34.8%.

In the case of `CCOC(=O)CCCCCCCCCCCCCCCCC(=O)OCC`, the inhibition was 29.5%.

On to `CCOC(=O)c1cnn(-c2ccc(Cc3ccc(-n4ncc(C(=O)OCC)c4C)cc3)cc2)c1C`, for which the inhibition worked out at 49.8%.

Regarding `CCOC(=O)/C=C(\C)NCCSSCCN/C(C)=C/C(=O)OCC`, the inhibition was 54.7%.

On to `C/C(=N\Cc1cccc(C/N=C(\C)c2ccccc2O)c1)c1ccccc1O`, for which the inhibition was 38.6%.

Regarding `Cc1cc(CC(C)C2CCC(C)C(c3ccc(O)c(C)c3)C2)ccc1O` (stereo not given), the inhibition is 33.8%.

As to `COc1ccc(/C(C)=N/OC(=O)c2cc(OC)c(OC)c(OC)c2)cc1CSc1ccccn1`, the inhibition was found to be 28.5%.

Consider `Nc1nc(Cl)cc(NCCCCCCCCNc2cc(Cl)nc(N)n2)n1`, for which the inhibition was determined as 18.1%.

Regarding `COc1cc(/C=N/CCCC/N=C/c2cc(OC)c(OC)c(OC)c2)cc(OC)c1OC`, the inhibition came to 27.3%.
